According to ChEMBL document CHEMBL4680121, “Development of (4-methoxyphenyl)-1H-tetrazol-5-amine regioisomers as a new class of selective antitubercular agents” (Eur J Med Chem, 2020):
Converted amounts (≈) assume the structure as drawn.

How the values were obtained:
[1] = tested on: Staphylococcus epidermidis; assay: Antibacterial activity against Staphylococcus epidermidis ATCC 12228 assessed as bacterial growth inhibition measured after 18 hrs by two-fold serial microdilution method; type: functional
Outline: (§1)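 Two-fold serial broth microdilution in MH II medium following modified CLSI procedures. Compounds were dissolved in DMSO and diluted in medium to at most 1% solvent, tested from 0.03125 to 512 μg/ml. Final inoculum 10^6 CFU/ml. MIC was taken as the lowest concentration with no visible growth after 18 h at 35 °C.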

Mycobacterium xenopi = assay: Antibacterial activity against Mycobacterium xenopi assessed as inhibition of microbial growth incubated for 1 week by MABA method; type: functional; details: 168 h, time 1 weeks
Outline: (§2)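 Microplate Alamar Blue assay using two-fold serial microdilution in Middlebrook 7H9 broth with 10% OADC, compounds 0.125–512 µg/ml from DMSO stocks. Inoculum came from fresh LJ culture, was adjusted to McFarland 1 and diluted 1:20. Plates were incubated 1 week at 37 °C, Alamar blue was added and plates were re-incubated 24 h. MIC was the lowest concentration preventing the blue-to-pink change. Each plate carried growth and sterile controls.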

HaCaT [2] = assay: Cytotoxicity against human HaCaT cells assessed as reduction in cell viability measured after 72 hrs by MTT assay; type: cell-based
Outline: (§3)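 MTT viability assay on cells grown in DMEM with 10% heat-inactivated FBS, penicillin/streptomycin and 20 mM HEPES at 37 °C/5% CO2. Cells were seeded at 1×10^4 per well and allowed to adhere for 24 h, then the medium was refreshed. Compounds were added at 20–140 μM for 72 h at 37 °C, followed by MTT (0.5 mg/mL in serum-free medium) for 4 h. Untreated cells served as control. IC50 is the concentration giving 50% growth inhibition versus control.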

Staphylococcus aureus [3] = assay: Antibacterial activity against Staphylococcus aureus NCTC 4163 assessed as bacterial growth inhibition measured after 18 hrs by two-fold serial microdilution method; type: functional; outline: as §1
[4] = tested on: Mycolicibacterium fortuitum; assay: Antibacterial activity against Mycobacterium fortuitum assessed as inhibition of microbial growth incubated for 1 week by MABA method; type: functional; details: 168 h, time 1 weeks; outline: as §2
[5] = tested on: Mycobacterium tuberculosis; assay: Antitubercular activity against Mycobacterium tuberculosis Spec.192 assessed as inhibition of microbial growth incubated for 1 week by MABA method; type: functional; details: Mycobacterium tuberculosis, 192, 168 h; time 1 weeks
Outline: (§4)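 Microplate Alamar Blue assay in Middlebrook 7H9 broth with 10% OADC. Inoculum from fresh LJ culture was adjusted to McFarland 1 and diluted 1:20. DMSO stocks were two-fold serially diluted to final 0.125–512 µg/ml, with growth and sterile controls. Plates ran 1 week at 37 °C, then Alamar blue was added for 24 h. MIC is the lowest concentration preventing the blue-to-pink change.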

Escherichia coli = assay: Antibacterial activity against Escherichia coli ATCC 25922 assessed as bacterial growth inhibition measured after 18 hrs by two-fold serial microdilution method; type: functional; outline: as §1
[6] = tested on: Mycobacterium scrofulaceum; assay: Potency index, ratio of isoniazid MIC to test compound MIC for antibacterial activity against Mycobacterium scrofulaceum assessed as inhibition of microbial growth incubated for 1 week by MABA method; type: functional; details: time 1 weeks
[7] = tested on: Mycobacterium tuberculosis; assay: Antitubercular activity against Mycobacterium tuberculosis H37Rv ATCC 25618 assessed as inhibition of microbial growth incubated for 1 week by MABA method; type: functional; details: H37Rv ATCC 25618, 168 h, time 1 weeks; outline: as §4
HaCaT [8] = assay: Cytotoxicity against human HaCaT cells assessed as reduction in cell viability at 100 uM measured after 72 hrs by MTT assay; type: cell-based; outline: as §3
Pseudomonas aeruginosa [9] = assay: Antibacterial activity against Pseudomonas aeruginosa PAO1 assessed as bacterial growth inhibition measured after 18 hrs by two-fold serial microdilution method; type: functional; outline: as §1
Klebsiella pneumoniae = assay: Antibacterial activity against Klebsiella pneumoniae ATCC 10031 assessed as bacterial growth inhibition measured after 18 hrs by two-fold serial microdilution method; type: functional; outline: as §1
[10] = tested on: Staphylococcus epidermidis; assay: Antibacterial activity against Staphylococcus epidermidis ATCC 1457 assessed as bacterial growth inhibition measured after 18 hrs by two-fold serial microdilution method; type: functional; outline: as §1
Pseudomonas aeruginosa [11] = assay: Antibacterial activity against Pseudomonas aeruginosa NCTC 6749 assessed as bacterial growth inhibition measured after 18 hrs by two-fold serial microdilution method; type: functional; outline: as §1
V79 [12] = assay: Cytotoxicity against Chinese Hamster V79 cells assessed as reduction in cell viability at 100 uM measured after 72 hrs by MTT assay; type: cell-based, Cricetulus griseus; details: v79, 72 h; outline: as §3
Mycobacterium kansasii = assay: Antibacterial activity against Mycobacterium kansasii assessed as inhibition of microbial growth incubated for 1 week by MABA method; type: functional; details: 168 h, time 1 weeks; outline: as §2
Mycobacterium avium = assay: Antimycobacterial activity against Mycobacterium avium assessed as inhibition of microbial growth incubated for 1 week by MABA method; type: functional; details: 168 h, time 1 weeks; outline: as §4
Proteus vulgaris = assay: Antibacterial activity against Proteus vulgaris NCTC 4635 assessed as bacterial growth inhibition measured after 18 hrs by two-fold serial microdilution method; type: functional; outline: as §1
[13] = tested on: Mycobacterium scrofulaceum; assay: Antibacterial activity against Mycobacterium scrofulaceum assessed as inhibition of microbial growth incubated for 1 week by MABA method; type: functional; details: 168 h, time 1 weeks; outline: as §2
Staphylococcus aureus [14] = assay: Antibacterial activity against Staphylococcus aureus ATCC 6538 assessed as bacterial growth inhibition measured after 18 hrs by two-fold serial microdilution method; type: functional; outline: as §1
[15] = tested on: Mycobacterium intracellulare; assay: Antimycobacterial activity against Mycobacterium intracellulare assessed as inhibition of microbial growth incubated for 1 week by MABA method; type: functional; details: 168 h, time 1 weeks; outline: as §2
V79 [16] = assay: Cytotoxicity against Chinese Hamster V79 cells assessed as reduction in cell viability measured after 72 hrs by MTT assay; type: cell-based; details: Cricetulus griseus, V79, 72 h; outline: as §3
[17] = tested on: Staphylococcus epidermidis; assay: Antibacterial activity against Staphylococcus epidermidis ATCC 35984/RP62A assessed as bacterial growth inhibition measured after 18 hrs by two-fold serial microdilution method; type: functional; outline: as §1

`COc1ccc(Nc2nnnn2-c2ccc(Cl)cc2)cc1` was tested. Which MIC [1] did it give?
Its MIC is 256 µg/mL (≈ 848 µM).

And the MIC (Mycobacterium xenopi)?
Its MIC is 128 µg/mL.

What about the IC50 (HaCaT [2]) of the same compound?
Its IC50 is 102 µM.

What about the MIC (Staphylococcus aureus [3]) of the same compound?
The MIC was 256 µg/mL (≈ 848 µM).

And the MIC [4]?
The MIC was > 512 µg/mL.

And the MIC [5]?
Its MIC is 8 µg/mL.

What about the MIC (Escherichia coli) of the same compound?
The MIC was > 256 µg/mL.

What about the Ratio [6] of the same compound?
Its Ratio is 4.

And the MIC [7]?
Its MIC is 8 µg/mL.

What about the Activity (HaCaT [8]) of the same compound?
Its Activity is “Non-Toxic”.

And the MIC (Pseudomonas aeruginosa [9])?
The MIC was > 256 µg/mL.

And the MIC (Klebsiella pneumoniae)?
Its MIC is > 256 µg/mL.

What about the MIC [10] of the same compound?
Its MIC is > 256 µg/mL.

What about the MIC (Pseudomonas aeruginosa [11]) of the same compound?
The MIC was > 256 µg/mL.

What about the Activity (V79 [12]) of the same compound?
The Activity was “Non-Toxic”.

What about the MIC (Mycobacterium kansasii) of the same compound?
Its MIC is 512 µg/mL.

What about the MIC (Mycobacterium avium) of the same compound?
The MIC was 256 µg/mL.

What about the MIC (Proteus vulgaris) of the same compound?
Its MIC is > 256 µg/mL.

And the MIC [13]?
Its MIC is 16 µg/mL.

And the MIC (Staphylococcus aureus [14])?
The MIC was > 256 µg/mL.

What about the MIC [15] of the same compound?
The MIC was 128 µg/mL.

What about the IC50 (V79 [16]) of the same compound?
The IC50 was 115 µM.

And the MIC [17]?
The MIC was 256 µg/mL (≈ 848 µM).
